Data taken from ChEMBL document CHEMBL4382263, “Spirostaphylotrichin X from a Marine-Derived Fungus as an Anti-influenza Agent Targeting RNA Polymerase PB2” (J Nat Prod, 2018).
Calls of active or inactive are those of the source. No cut-off for these calls is given here.

Key:
[1] = tested on: Influenza A virus; assay: Antiviral activity against Influenza A virus (A/PR/8/34(H1N1)) harboring neuraminidase H274Y mutant infected in MDCK cells assessed as reduction in virus-induced cytopathic effect by MTT assay; assay type: functional, organism-based, A/Puerto Rico/8/1934(H1N1)
Summary of the method: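 MTT-based cytopathic-effect reduction assay in MDCK cells. Run in triplicate; IC50 reported as mean ± SD.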

[2] = tested on: Influenza A virus (A/Puerto Rico/8/1934(H1N1)); assay: Inhibition of RNA polymerase in Influenza A virus (A/PR/8/34(H1N1)) infected in human 293T cells harboring pPol1-Fluc at 10 uM after 24 hrs by luciferase reporter gene assay; assay type: cell-based
Summary of the method: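 293T cells transfected with 50 ng pPolI-Fluc reporter. After 5 h, infected with PR8 at different titres for 1 h. Then given DMEM/10% FBS with 10 μM compound or 0.1% DMSO; luciferase measured in lysates after 24 h.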

CC/C=C1/C=CC(=O)[C@@H](O)[C@]12C(=O)N(OC)[C@@](C)(OC)[C@@H]2O
IC50 [1]: 1200 nM | inhibition [2]: Active
